Active and inactive are the calls of the source. The calls are words filed in the database; no cut-off is given here.
Legend:
[1] = biological target: T1, Peroxisome proliferator-activated receptor gamma (Homo sapiens, UniProt P37231); assay: Transactivation of chimeric GAL4-fused human PPARgamma transfected in HEK293EBNA cells measured at 24 hrs after drug treatment by steady-Glo luciferase assay reagent based luminescence assay; format: cell-based
T1 sequence (P37231 whole entry): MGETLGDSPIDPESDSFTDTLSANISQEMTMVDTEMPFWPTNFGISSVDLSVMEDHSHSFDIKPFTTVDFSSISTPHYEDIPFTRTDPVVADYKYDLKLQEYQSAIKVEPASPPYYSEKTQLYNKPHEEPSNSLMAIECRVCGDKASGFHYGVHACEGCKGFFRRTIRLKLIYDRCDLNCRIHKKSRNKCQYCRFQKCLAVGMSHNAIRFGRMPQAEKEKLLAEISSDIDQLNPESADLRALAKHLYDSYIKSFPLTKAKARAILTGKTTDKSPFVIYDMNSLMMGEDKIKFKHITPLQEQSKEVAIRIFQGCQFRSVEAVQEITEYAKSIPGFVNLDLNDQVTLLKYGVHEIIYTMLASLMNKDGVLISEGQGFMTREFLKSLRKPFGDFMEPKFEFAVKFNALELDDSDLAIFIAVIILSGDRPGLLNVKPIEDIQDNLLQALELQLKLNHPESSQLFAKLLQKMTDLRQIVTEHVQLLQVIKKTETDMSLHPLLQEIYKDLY
Procedure, shortened: (§1)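 HEK293EBNA cells in DMEM with 10% FBS, 37 °C, 5% CO2, transiently co-transfected with pM-human PPARγ/GAL4 expression vector and pZAC19-Luc reporter; 24 h later plated and treated with compound 1-3000 nM (n = 3 per concentration), diluted from DMSO in unsupplemented DMEM, for 24 h. Steady-Glo luciferase readout, normalized to pioglitazone 1000 nM (100%); EC50 at 50% of own maximum.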

[2] = Intrinsic clearance in human liver microsomes incubated for 30 mins in presence of NADPH by LC-MS/MS analysis
[3] = biological target: T2, Peroxisome proliferator-activated receptor gamma (Homo sapiens) (UniProt P37231); assay: Transactivation of chimeric GAL4-fused human PPARgamma transfected in HEK293EBNA cells measured at 24 hrs after drug treatment by steady-Glo luciferase assay reagent based luminescence assay relative to pioglitazone; format: cell-based; procedure, shortened: as §1
T2 sequence (whole entry): T1 sequence (P37231 whole entry)

[4] = biological target: T2, Peroxisome proliferator-activated receptor gamma (Homo sapiens); assay: Agonist activity at PPARgamma in human MKN45 cells assessed as induction of cell aggregation incubated for 5 days by Hoechst 33342 staining based IN cell analyzer method relative to (E)-3-(1-(8-((4-methyl-2-propyl-1H-benzo[d]imidazol-1-yl)methyl)dibenzo[b,e]oxepin-11(6H)-ylidene)ethyl)-1,2,4-oxadiazol-5(4H)-one
Procedure, shortened: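 MKN45 cells in RPMI1640 with 10% FBS at 37 °C, 5% CO2, seeded 2500 cells/well and exposed to compound 1-1000 nM (n = 3 per concentration) for 5 days. Nuclei stained with Hoechst 33342, imaged on IN Cell Analyzer, nuclear area computed. Maximum activity expressed as % of reference compound maximum; EC50 = concentration giving 50% of own maximum.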

[5] = AUC in BALB/c mouse at 10 mg/kg, po by LC-MS/MS analysis; format: ADME, organism-based; conditions: in vivo
Procedure, shortened: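 Male BALB/c mice, single oral dose 10 mg/kg (n = 2). Tail-vein blood at set times, plasma protein-precipitated with acetonitrile plus internal standard, LC-MS/MS (APCI, positive ion), quantified against standard curve in control plasma; AUC by noncompartmental analysis of concentration-time profile.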

[6] = Toxicity in C57BL/6 mouse assessed as hematocrit level at 40 mg/kg (reference value: 45%); format: organism-based; conditions: in vivo
Homo sapiens [7] = assay: Antitumour activity against human AsPC1/AG1 cells xenografted in SCID mouse assessed as reduction in tumor volume at 12.5 to 100 mg/kg, po bid for 14 days starting from 7th day post tumor inoculation; format: functional, organism-based
Procedure, shortened: (§2)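 Male SCID mice (8 weeks) inoculated s.c. with 3×10^7 AsPC-1/AG1 cells; from day 7, randomized by tumour volume into groups of 5 given 12.5, 25, 50 or 100 mg/kg or 0.5% MC400 vehicle orally twice daily for 14 days. Volume = 0.5 × major × minor² measured twice weekly; relative volume V/V0 versus day 0; Steel test, P < 0.05.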

Homo sapiens [8] = assay: Antitumour activity against human AsPC1/AG1 cells xenografted in SCID mouse assessed as saturated level of reduction in tumor volume at >25 mg/kg, po bid for 14 days starting from 7th day post tumor inoculation and measured after 10 days; format: functional, organism-based; procedure, shortened: as §2
[9] = Antitumour activity against human AsPC1/AG1 cells xenografted in SCID mouse assessed as minimal dose required for reduction in tumor volume administered orally bid for 14 days starting from 7th day post tumor inoculation; format: functional; conditions: ASPC1, po, 336 h, read-out: MED; procedure, shortened: as §2
Homo sapiens [10] = assay: Antitumour activity against human AsPC1/AG1 cells xenografted in SCID mouse assessed as increase in cell differentiation marker krt20 mRNA expression level at 100 mg/kg, po bid for 14 days starting from 7th day post tumor inoculation and measured at 4 hrs post last dose by qRT-PCR analysis; format: functional, organism-based
Procedure, shortened: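 Male SCID mice bearing s.c. AsPC-1/AG1 tumours (3×10^7 cells in PBS), dosed orally twice daily for 14 days from day 7 after inoculation; vehicle 0.5% MC400. Tumours collected 4 h after last dose; angptl4 and krt20 mRNA measured by qPCR, fold induction relative to baseline.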

[11] = Toxicity in Crlj:CD1(ICR) mouse assessed as serum hematocrit value at 50 mg/kg, po bid for 4 days by micro-hematocrit method (reference value: 44.1%); format: organism-based; conditions: in vivo, 96 h
[12] = Toxicity in Crlj:CD1(ICR) mouse assessed as serum hematocrit value at 200 mg/kg, po bid for 4 days by micro-hematocrit method (reference value: 44.1%); format: organism-based; conditions: in vivo, 96 h
Homo sapiens [13] = assay: Antitumour activity against human AsPC1/AG1 cells xenografted in SCID mouse assessed as increase in angptl4 mRNA expression at 100 mg/kg, po bid for 14 days starting from 7th day post tumor inoculation and measured at 4 hrs post last dose by qRT-PCR analysis

Compound	EC50 [1] [nM]	CLint scaled at 0.5 h [2] [mL/min/kg]	Emax [3] [%]	Emax [4] [%]	AUC [5] [ng·h/mL]	further results
CCCc1nc2c(C)cccc2n1Cc1ccc2c(n1)COc1ccccc1/C2=C(\C)c1noc(=O)[nH]1	86	> 415	–	–	–	–
C/C(=C1/c2ccc(Cn3c(C4CC4)nc4c(Cl)nccc43)cc2COc2cc(F)ccc21)c1noc(=O)[nH]1	24 to 59	167	13.7	105	–	–
CCCc1nc2c(C)cccc2n1Cc1ccc2c(c1)OCc1ncccc1/C2=C(\C)c1noc(=O)[nH]1	2190	34.3	–	–	–	–
CCCc1nc2ccccc2n1Cc1ccc2c(c1)COc1cc(F)ccc1/C2=C(\C)c1noc(=O)[nH]1	–	–	11.7	104	1480	–
C/C(=C1/c2ccc(Cc3c(C4CC4)nc4c5c(ccn34)OCC5)cc2COc2cc(F)ccc21)c1noc(=O)[nH]1	23	33.3	9.7	110	8760	–
COCc1nc2cc(Cl)ccn2c1Cc1ccc2c(c1)COc1cc(F)ccc1/C2=C(\C)c1noc(=O)[nH]1	–	–	9	106	2450	–
C/C(=C1/c2ccc(Cc3c(C4CC4)nc4ccc(Cl)cn34)cc2COc2cc(F)ccc21)c1noc(=O)[nH]1	11	66.7	15.1	102	1710	–
CCc1ccc(CCOc2ccc(CC3SC(=O)NC3=O)cc2)nc1 (centres undefined) [PIOGLITAZONE]	–	–	–	–	–	Activity [6]: 41%
C/C(=C1/c2ccc(Cc3c(C4CC4)nc4cc(F)ccn34)cc2COc2cc(F)ccc21)c1noc(=O)[nH]1	13	–	13.5	112	5510	–

Now from value to compound, other results behind:

EC50 [1] [nM]	CLint scaled at 0.5 h [2] [mL/min/kg]	Emax [3] [%]	Emax [4] [%]	AUC [5] [ng·h/mL]	Compound	further results
3.6	–	12.6	101	10200	C/C(=C1/c2ccc(Cc3c(C4CC4)nc4cc(Cl)ccn34)cc2COc2cc(F)ccc21)c1noc(=O)[nH]1	–
32 to 38	38.3	10.3	101	–	C/C(=C1/c2ccc(Cn3c(C4CC4)nc4c(Cl)ccnc43)cc2COc2cc(F)ccc21)c1noc(=O)[nH]1	–
21	41.7	13.7	105	196	C/C(=C1/c2ccc(Cn3c(C4CC4)nc4cscc43)cc2COc2cc(F)ccc21)c1noc(=O)[nH]1	–
4.4	377	8.7	101	–	CCCc1nc2ccccc2n1Cc1ccc2c(c1)COc1c(F)cccc1/C2=C(\C)c1noc(=O)[nH]1	–
–	> 415	–	–	–	CCCc1nc2c(C)cccc2n1Cc1ccc2c(c1)COc1ccccc1/C2=C(\C)c1noc(=O)[nH]1	–
–	–	10.6	103	6890	C/C(=C1/c2ccc(Cc3c(C4CC4)nc4c(Cl)cccn34)cc2COc2cc(F)ccc21)c1noc(=O)[nH]1	inhibition (Homo sapiens [7]): Active; inhibition (Homo sapiens [8]): Active; minimal effective dose [9]: 12.5 to 25 mg/kg; Activity (Homo sapiens [10]): Active; Activity [11]: 42.9%; Activity [12]: 42%; Activity (Homo sapiens [13]): Active
19	–	9.8	106	3750	C/C(=C1/c2ccc(Cc3c(C4CC4)nc4ccccn34)cc2COc2cc(F)ccc21)c1noc(=O)[nH]1	–
–	> 415	6.9	102	–	CCCc1nc2ccccc2n1Cc1ccc2c(c1)COc1ccc(F)cc1/C2=C(\C)c1noc(=O)[nH]1	–
7.3	21.7	7.4	96	1090	COCc1nc2c(Cl)cccn2c1Cc1ccc2c(c1)COc1cc(F)ccc1/C2=C(\C)c1noc(=O)[nH]1	–

From ChEMBL document CHEMBL4304839, “Development of a novel class of peroxisome proliferator-activated receptor (PPAR) gamma ligands as an anticancer agent with a unique binding mode based on a non-thiazolidinedione scaffold” (Bioorg Med Chem, 2019)
